Measurements published in ChEMBL document CHEMBL1275589, “Molecular epidemiology, sequence types, and plasmid analyses of KPC-producing Klebsiella pneumoniae strains in Israel” (2010).
Values after ≈ are worked out from the molar mass of the structure shown.

Columns and labels:
[1] = system: Klebsiella pneumoniae; assay: Antimicrobial activity against carbapenem-resistant KPC-2 producing Klebsiella pneumoniae 469 transformant by agar dilution method; type: functional
[2] = system: Klebsiella pneumoniae; assay: Antimicrobial activity against carbapenem-resistant KPC-2 producing Klebsiella pneumoniae 588 ST 340 expressing beta-lactamase TEM-1 and SHV-11 by agar dilution method; type: functional
[3] = system: Klebsiella pneumoniae; assay: Antimicrobial activity against carbapenem-resistant KPC-2 producing Klebsiella pneumoniae 365 transformant by agar dilution method; type: functional
[4] = system: Klebsiella pneumoniae; assay: Antimicrobial activity against carbapenem-resistant KPC-2 producing Klebsiella pneumoniae 526 transformant by agar dilution method; type: functional
[5] = system: Klebsiella pneumoniae; assay: Antimicrobial activity against carbapenem-resistant KPC-2 producing Klebsiella pneumoniae 469 ST 277 expressing beta-lactamase SHV-27, CTX-M-15 and OXA-4 by agar dilution method; type: functional
[6] = system: Klebsiella pneumoniae; assay: Antimicrobial activity against KPC-3 producing Klebsiella pneumoniae 549 transformant by agar dilution method; type: functional
[7] = system: Escherichia coli; assay: Antimicrobial activity against Escherichia coli Genehogs by agar dilution method; type: functional
In short: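 Carbapenem MICs by agar dilution, interpreted per CLSI. FDA Enterobacteriaceae breakpoints applied: susceptible ≤2 μg/ml, intermediate 4 μg/ml, resistant ≥8 μg/ml. Transformants were made in recipient E. coli GeneHogs with purified plasmid DNA.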

[8] = system: Klebsiella pneumoniae; assay: Antimicrobial activity against carbapenem-resistant KPC-2 producing Klebsiella pneumoniae 365 ST 376 expressing beta-lactamase SHV-1, CTX-M-15 and OXA-4 by agar dilution method
[9] = system: Klebsiella pneumoniae; assay: Antimicrobial activity against carbapenem-resistant KPC-2 producing Klebsiella pneumoniae 531 ST 376 expressing beta-lactamase SHV-1 by agar dilution method; type: functional
[10] = system: Klebsiella pneumoniae; assay: Antimicrobial activity against carbapenem-resistant KPC-2 producing Klebsiella pneumoniae 523 ST 340 expressing beta-lactamase TEM-1, SHV-11 and OXA-2 by agar dilution method; type: functional
[11] = system: Klebsiella pneumoniae; assay: Antimicrobial activity against carbapenem-resistant KPC-2 producing Klebsiella pneumoniae 588 transformant by agar dilution method; type: functional
[12] = system: Klebsiella pneumoniae; assay: Antimicrobial activity against carbapenem-resistant KPC-2 producing Klebsiella pneumoniae 475 transformant by agar dilution method; type: functional
[13] = system: Klebsiella pneumoniae; assay: Antimicrobial activity against carbapenem-resistant KPC-2 producing Klebsiella pneumoniae 531 transformant by agar dilution method; type: functional
[14] = system: Klebsiella pneumoniae; assay: Antimicrobial activity against KPC-3 producing Klebsiella pneumoniae 557 ST 258 expressing beta-lactamase TEM-1 by agar dilution method
[15] = system: Klebsiella pneumoniae; assay: Antimicrobial activity against carbapenem-resistant KPC-2 producing Klebsiella pneumoniae 525 transformant by agar dilution method; type: functional
[16] = system: Klebsiella pneumoniae; assay: Antimicrobial activity against KPC-3 producing Klebsiella pneumoniae 557 transformant by agar dilution method; type: functional
[17] = system: Klebsiella pneumoniae; assay: Antimicrobial activity against carbapenem-resistant KPC-2 producing Klebsiella pneumoniae 525 ST 376 expressing beta-lactamase SHV-1 by agar dilution method; type: functional
[18] = system: Klebsiella pneumoniae; assay: Antimicrobial activity against carbapenem-resistant KPC-2 producing Klebsiella pneumoniae 523 transformant by agar dilution method; type: functional
[19] = system: Klebsiella pneumoniae; assay: Antimicrobial activity against carbapenem-resistant KPC-2 producing Klebsiella pneumoniae 475 ST 277 expressing beta-lactamase SHV-27, CTX-M-15 and OXA-4 by agar dilution method; type: functional
[20] = system: Klebsiella pneumoniae; assay: Antimicrobial activity against KPC-3 producing Klebsiella pneumoniae 549 ST 327 expressing beta-lactamase TEM-1 and CTX-M-2 by agar dilution method; type: functional
[21] = system: Klebsiella pneumoniae; assay: Antimicrobial activity against carbapenem-resistant KPC-2 producing Klebsiella pneumoniae 526 ST 376 expressing beta-lactamase SHV-1 by agar dilution method; type: functional
[22] = system: Klebsiella pneumoniae; assay: Antimicrobial activity against carbapenem-resistant KPC-2 producing Klebsiella pneumoniae 475 transformant by Etest; type: functional
[23] = system: Klebsiella pneumoniae; assay: Antimicrobial activity against carbapenem-resistant KPC-2 producing Klebsiella pneumoniae 588 transformant by Etest; type: functional
[24] = system: Klebsiella pneumoniae; assay: Antimicrobial activity against KPC-3 producing Klebsiella pneumoniae 549 ST 327 expressing beta-lactamase TEM-1 and CTX-M-2 by Etest; type: functional
[25] = system: Escherichia coli; assay: Antimicrobial activity against Escherichia coli Genehogs by Etest; type: functional
[26] = system: Klebsiella pneumoniae; assay: Antimicrobial activity against carbapenem-resistant KPC-2 producing Klebsiella pneumoniae 523 transformant by Etest; type: functional
[27] = system: Klebsiella pneumoniae; assay: Antimicrobial activity against carbapenem-resistant KPC-2 producing Klebsiella pneumoniae 531 transformant by Etest; type: functional
[28] = system: Klebsiella pneumoniae; assay: Antimicrobial activity against carbapenem-resistant KPC-2 producing Klebsiella pneumoniae 365 transformant by Etest; type: functional
[29] = system: Klebsiella pneumoniae; assay: Antimicrobial activity against carbapenem-resistant KPC-2 producing Klebsiella pneumoniae 469 ST 277 expressing beta-lactamase SHV-27, CTX-M-15 and OXA-4 by Etest; type: functional
[30] = system: Klebsiella pneumoniae; assay: Antimicrobial activity against carbapenem-resistant KPC-2 producing Klebsiella pneumoniae 525 ST 376 expressing beta-lactamase SHV-1 by Etest; type: functional
[31] = system: Klebsiella pneumoniae; assay: Antimicrobial activity against carbapenem-resistant KPC-2 producing Klebsiella pneumoniae 525 transformant by Etest; type: functional
[32] = system: Klebsiella pneumoniae; assay: Antimicrobial activity against KPC-3 producing Klebsiella pneumoniae 549 transformant by Etest; type: functional
[33] = system: Klebsiella pneumoniae; assay: Antimicrobial activity against carbapenem-resistant KPC-2 producing Klebsiella pneumoniae 588 ST 340 expressing beta-lactamase TEM-1 and SHV-11 by Etest; type: functional
[34] = system: Klebsiella pneumoniae; assay: Antimicrobial activity against carbapenem-resistant KPC-2 producing Klebsiella pneumoniae 475 ST 277 expressing beta-lactamase SHV-27, CTX-M-15 and OXA-4 by Etest; type: functional
[35] = system: Klebsiella pneumoniae; assay: Antimicrobial activity against carbapenem-resistant KPC-2 producing Klebsiella pneumoniae 526 ST 376 expressing beta-lactamase SHV-1 by Etest; type: functional
[36] = system: Klebsiella pneumoniae; assay: Antimicrobial activity against carbapenem-resistant KPC-2 producing Klebsiella pneumoniae 523 ST 340 expressing beta-lactamase TEM-1, SHV-11 and OXA-2 by Etest; type: functional
[37] = system: Klebsiella pneumoniae; assay: Antimicrobial activity against KPC-3 producing Klebsiella pneumoniae 557 transformant by Etest; type: functional
[38] = system: Klebsiella pneumoniae; assay: Antimicrobial activity against carbapenem-resistant KPC-2 producing Klebsiella pneumoniae 526 transformant by Etest; type: functional
[39] = system: Klebsiella pneumoniae; assay: Antimicrobial activity against carbapenem-resistant KPC-2 producing Klebsiella pneumoniae 531 ST 376 expressing beta-lactamase SHV-1 by Etest; type: functional
[40] = system: Klebsiella pneumoniae; assay: Antimicrobial activity against carbapenem-resistant KPC-2 producing Klebsiella pneumoniae 469 transformant by Etest; type: functional

Question: Which results are given for `C[C@@H](O)[C@H]1C(=O)N2C(C(=O)O)=C(SCCNC=N)C[C@H]12` [IMIPENEM ANHYDROUS]?
Answer: MIC [1]: 8 µg/mL (≈ 26.7 µM); MIC [2]: 32 µg/mL (≈ 107 µM); MIC [3]: 8 µg/mL (≈ 26.7 µM); MIC [4]: 8 µg/mL (≈ 26.7 µM); MIC [5]: 32 µg/mL (≈ 107 µM); MIC [6]: 4 µg/mL (≈ 13.4 µM); MIC [7]: 0.094 µg/mL (≈ 0.314 µM); MIC [8]: 32 µg/mL (≈ 107 µM); MIC [9]: 32 µg/mL (≈ 107 µM); MIC [10]: 32 µg/mL (≈ 107 µM); MIC [11]: 8 µg/mL (≈ 26.7 µM); MIC [12]: 8 µg/mL (≈ 26.7 µM); MIC [13]: 4 µg/mL (≈ 13.4 µM); MIC [14]: 128 µg/mL (≈ 428 µM); MIC [15]: 4 µg/mL (≈ 13.4 µM); MIC [16]: 4 µg/mL (≈ 13.4 µM); MIC [17]: 32 µg/mL (≈ 107 µM); MIC [18]: 8 µg/mL (≈ 26.7 µM); MIC [19]: 32 µg/mL (≈ 107 µM); MIC [20]: 0.75 µg/mL (≈ 2.51 µM); MIC [21]: 32 µg/mL (≈ 107 µM)

Question: With `C[C@H]1COc2c(N3CCN(C)CC3)c(F)cc3c(=O)c(C(=O)O)cn1c23.C[C@H]1COc2c(N3CCN(C)CC3)c(F)cc3c(=O)c(C(=O)O)cn1c23.O` [LEVOFLOXACIN] as the compound, how does the MIC [1] read?
Answer: < 0.25 µg/mL

Question: What about the MIC [2] of the same compound?
Answer: > 8 µg/mL

Question: And the MIC [3]?
Answer: < 0.12 µg/mL

Question: And the MIC [4]?
Answer: < 0.12 µg/mL

Question: And the MIC [5]?
Answer: < 0.25 µg/mL

Question: What about the MIC [6] of the same compound?
Answer: < 0.25 µg/mL

Question: And the MIC [7]?
Answer: 0.006 µg/mL

Question: And the MIC [8]?
Answer: > 8 µg/mL

Question: And the MIC [9]?
Answer: > 8 µg/mL

Question: And the MIC [10]?
Answer: > 8 µg/mL

Question: And the MIC [11]?
Answer: < 0.12 µg/mL

Question: And the MIC [12]?
Answer: < 0.12 µg/mL

Question: What about the MIC [13] of the same compound?
Answer: < 0.25 µg/mL

Question: And the MIC [14]?
Answer: > 8 µg/mL

Question: What about the MIC [15] of the same compound?
Answer: < 0.25 µg/mL

Question: What about the MIC [16] of the same compound?
Answer: < 0.25 µg/mL

Question: And the MIC [17]?
Answer: > 8 µg/mL

Question: What about the MIC [18] of the same compound?
Answer: 0.25 µg/mL

Question: What about the MIC [20] of the same compound?
Answer: > 8 µg/mL

Question: What about the MIC [21] of the same compound?
Answer: > 8 µg/mL

Question: How did the MIC [1] turn out when `C[C@@H](O)[C@H]1C(=O)N2C(C(=O)O)=C(S[C@@H]3CN[C@H](C(=O)N(C)C)C3)[C@H](C)[C@H]12` [MEROPENEM] was run?
Answer: 4 µg/mL (≈ 10.4 µM)

Question: What about the MIC [2] of the same compound?
Answer: 64 µg/mL (≈ 167 µM)

Question: What about the MIC [3] of the same compound?
Answer: 4 µg/mL (≈ 10.4 µM)

Question: What about the MIC [4] of the same compound?
Answer: 4 µg/mL (≈ 10.4 µM)

Question: What about the MIC [5] of the same compound?
Answer: 32 µg/mL (≈ 83.4 µM)

Question: What about the MIC [6] of the same compound?
Answer: 2 µg/mL (≈ 5.22 µM)

Question: What about the MIC [7] of the same compound?
Answer: 0.012 µg/mL (≈ 0.0313 µM)

Question: And the MIC [8]?
Answer: 64 µg/mL (≈ 167 µM)

Question: And the MIC [9]?
Answer: 64 µg/mL (≈ 167 µM)

Question: What about the MIC [10] of the same compound?
Answer: 32 µg/mL (≈ 83.4 µM)

Question: What about the MIC [11] of the same compound?
Answer: 4 µg/mL (≈ 10.4 µM)

Question: And the MIC [12]?
Answer: 4 µg/mL (≈ 10.4 µM)

Question: What about the MIC [13] of the same compound?
Answer: 4 µg/mL (≈ 10.4 µM)

Question: And the MIC [14]?
Answer: 128 µg/mL (≈ 334 µM)

Question: And the MIC [15]?
Answer: 4 µg/mL (≈ 10.4 µM)

Question: And the MIC [16]?
Answer: 4 µg/mL (≈ 10.4 µM)

Question: And the MIC [17]?
Answer: 64 µg/mL (≈ 167 µM)

Question: And the MIC [18]?
Answer: 4 µg/mL (≈ 10.4 µM)

Question: And the MIC [19]?
Answer: 64 µg/mL (≈ 167 µM)

Question: What about the MIC [20] of the same compound?
Answer: 8 µg/mL (≈ 20.9 µM)

Question: And the MIC [21]?
Answer: 64 µg/mL (≈ 167 µM)

Question: Which results are given for COLISTIN?
Answer: MIC [22]: 0.032 µg/mL; MIC [23]: 0.047 µg/mL; MIC [24]: 0.125 µg/mL; MIC [25]: 0.125 µg/mL; MIC [26]: 0.047 µg/mL; MIC [27]: 0.032 µg/mL; MIC [28]: 0.032 µg/mL; MIC [29]: 0.125 µg/mL; MIC [30]: 0.125 µg/mL; MIC [31]: 0.032 µg/mL; MIC [32]: 0.032 µg/mL; MIC [33]: 0.19 µg/mL; MIC [34]: 0.19 µg/mL; MIC [35]: 0.125 µg/mL; MIC [36]: 0.125 µg/mL; MIC [37]: 0.032 µg/mL; MIC [38]: 0.032 µg/mL; MIC [39]: 0.125 µg/mL; MIC [40]: 0.032 µg/mL

Question: Which results are given for GENTAMICIN?
Answer: MIC [1]: > 16 µg/mL; MIC [2]: < 1 µg/mL; MIC [3]: < 1 µg/mL; MIC [4]: < 1 µg/mL; MIC [5]: > 16 µg/mL; MIC [6]: < 1 µg/mL; MIC [7]: < 1 µg/mL; MIC [9]: < 1 µg/mL; MIC [10]: > 16 µg/mL; MIC [11]: 2 µg/mL; MIC [12]: > 16 µg/mL; MIC [13]: < 1 µg/mL; MIC [15]: < 1 µg/mL; MIC [16]: < 1 µg/mL; MIC [17]: < 1 µg/mL; MIC [18]: 2 µg/mL; MIC [19]: > 16 µg/mL; MIC [20]: > 16 µg/mL; MIC [21]: < 1 µg/mL
